≈ marks a conversion by molar mass, not a printed value. Calls of active or inactive are those of the source. The rule behind the calls is not given here.
Tests used:
[1] = system: Staphylococcus aureus; assay: Antibacterial activity against Staphylococcus aureus at 50 ug/ml after 24 hrs by agar well diffusion method; format: functional; conditions: for zone of inhibition at 50 µg/mL: read-out: DIZ
Summary of the method: (§1)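 Agar well diffusion. Nutrient plates swabbed with 24 h broth culture of the bacterium; 6 mm wells bored and loaded with DMSO solutions of compound (wells at 50 and 100 per well). Chloramphenicol positive control, DMSO negative control. Plates held 37 °C, 24 h; inhibition zone diameter (mm) measured, mean of duplicates.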

[2] = system: Staphylococcus aureus; assay: Antibacterial activity against Staphylococcus aureus at 100 ug/ml after 24 hrs by agar well diffusion method; format: functional; conditions: for zone of inhibition at 100 µg/mL: read-out: DIZ; summary of the method: as §1
[3] = system: Bacillus subtilis; assay: Antibacterial activity against Bacillus subtilis at 50 ug/ml after 24 hrs by agar well diffusion method; format: functional; conditions: for zone of inhibition at 50 µg/mL: read-out: DIZ; summary of the method: as §1
[4] = system: Bacillus subtilis; assay: Antibacterial activity against Bacillus subtilis at 100 ug/ml after 24 hrs by agar well diffusion method; format: functional; conditions: for zone of inhibition at 100 µg/mL: read-out: DIZ; summary of the method: as §1
[5] = system: Pseudomonas aeruginosa; assay: Antibacterial activity against Pseudomonas aeruginosa at 50 ug/ml after 24 hrs by agar well diffusion method; format: functional; conditions: for zone of inhibition at 50 µg/mL: read-out: DIZ; summary of the method: as §1
[6] = system: Pseudomonas aeruginosa; assay: Antibacterial activity against Pseudomonas aeruginosa at 100 ug/ml after 24 hrs by agar well diffusion method; format: functional; conditions: for zone of inhibition at 100 µg/mL: read-out: DIZ; summary of the method: as §1
[7] = system: Klebsiella pneumoniae; assay: Antibacterial activity against Klebsiella pneumoniae at 50 ug/ml after 24 hrs by agar well diffusion method; format: functional; conditions: for zone of inhibition at 50 µg/mL: read-out: DIZ; summary of the method: as §1
[8] = system: Klebsiella pneumoniae; assay: Antibacterial activity against Klebsiella pneumoniae at 100 ug/ml after 24 hrs by agar well diffusion method; format: functional; conditions: for zone of inhibition at 100 µg/mL: read-out: DIZ; summary of the method: as §1
[9] = system: Aspergillus niger; assay: Antifungal activity against Aspergillus niger at 50 ug/ml after 48 hrs by agar well diffusion method; format: functional; conditions: for zone of inhibition at 50 µg/mL: read-out: DIZ
Summary of the method: (§2)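 Fungal agar well diffusion. Plates swabbed with fungal culture, 6 mm wells filled with DMSO solutions of compound (50 and 100 per well). Ketoconazole positive and DMSO negative controls. Plates incubated 28 °C for 48 h; zone of inhibition diameter (mm) read, average of duplicates.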

[10] = system: Aspergillus niger; assay: Antifungal activity against Aspergillus niger at 100 ug/ml after 48 hrs by agar well diffusion method; format: functional; conditions: for zone of inhibition at 100 µg/mL: read-out: DIZ; summary of the method: as §2
[11] = system: Penicillium chrysogenum; assay: Antifungal activity against Penicillium chrysogenum at 50 ug/ml after 48 hrs by agar well diffusion method; format: functional; conditions: for zone of inhibition at 50 µg/mL: read-out: DIZ; summary of the method: as §2
[12] = system: Penicillium chrysogenum; assay: Antifungal activity against Penicillium chrysogenum at 100 ug/ml after 48 hrs by agar well diffusion method; format: functional; conditions: for zone of inhibition at 100 µg/mL: read-out: DIZ; summary of the method: as §2
[13] = system: Staphylococcus aureus; assay: Antibacterial activity against Staphylococcus aureus after 24 hrs by broth dilution method; format: functional
Summary of the method: (§3)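 Broth dilution MIC. Test samples in DMSO added at increasing concentrations to tubes of nutrient broth cultures, incubated 37 °C for 24 h. Visible turbidity scored against NB control; solvent and no-sample controls included. MIC = lowest concentration preventing visible growth.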

[14] = system: Bacillus subtilis; assay: Antibacterial activity against Bacillus subtilis after 24 hrs by broth dilution method; format: functional; summary of the method: as §3
[15] = system: Pseudomonas aeruginosa; assay: Antibacterial activity against Pseudomonas aeruginosa after 24 hrs by broth dilution method; format: functional; summary of the method: as §3
[16] = system: Klebsiella pneumoniae; assay: Antibacterial activity against Klebsiella pneumoniae after 24 hrs by broth dilution method; format: functional; summary of the method: as §3
[17] = system: Aspergillus niger; assay: Antifungal activity against Aspergillus niger after 48 hrs by broth dilution method; format: functional
Summary of the method: (§4)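 Fungal MIC by broth dilution. Compounds dissolved in DMSO, added at rising concentrations to fungal culture tubes, incubated 28 °C for 48 h. Tubes read for visible turbidity alongside a solvent control; lowest concentration with no visible growth taken as MIC.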

[18] = system: Penicillium chrysogenum; assay: Antifungal activity against Penicillium chrysogenum after 48 hrs by broth dilution method; format: functional; summary of the method: as §4
[19] = system: Staphylococcus aureus; assay: Bactericidal activity against Staphylococcus aureus after 24 hrs by broth dilution method; format: functional
[20] = system: Bacillus subtilis; assay: Bactericidal activity against Bacillus subtilis after 24 hrs by broth dilution method; format: functional
[21] = system: Pseudomonas aeruginosa; assay: Bactericidal activity against Pseudomonas aeruginosa after 24 hrs by broth dilution method; format: functional
[22] = system: Klebsiella pneumoniae; assay: Bactericidal activity against Klebsiella pneumoniae after 24 hrs by broth dilution method; format: functional
[23] = system: Aspergillus niger; assay: Fungicidal activity against Aspergillus niger after 48 hrs by broth dilution method; format: functional
[24] = system: Penicillium chrysogenum; assay: Fungicidal activity against Penicillium chrysogenum after 48 hrs by broth dilution method; format: functional
[25] = system: Bacillus subtilis; assay: Ratio of MBC to MIC for Bacillus subtilis after 24 hrs; format: functional
[26] = system: Penicillium chrysogenum; assay: Ratio of MFC to MIC for Penicillium chrysogenum after 48 hrs; format: functional
[27] = system: A549; assay: Cytotoxicity against human A549 cells up to 0.2 mM after 72 hrs by MTT assay
[28] = system: A549; assay: Cytotoxicity against human A549 cells after 72 hrs by MTT assay; format: functional, cell-based
Summary of the method: (§5)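 A549 lung carcinoma cells, 5 × 10⁴ per well, in DMEM with 10% FBS and antibiotics at 37 °C, 5% CO₂. After 3–4 h attachment, compound added at various concentrations for 72 h. MTT then added for 3 h, formazan dissolved in DMSO, absorbance read at 550 nm. Triplicate wells, three independent experiments; IC50 derived by curve fitting.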

[29] = system: A549; assay: Cytotoxicity against human A549 cells assessed as decrease in viability at 100 to 200 uM after 72 hrs by MTT assay; format: functional, cell-based; summary of the method: as §5
[30] = system: A549; assay: Cytotoxicity against human A549 cells assessed as viability at 12.5 uM after 72 hrs by MTT assay; format: functional; conditions: A549, 72 h, read-out: Activity; summary of the method: as §5

SMILES | zone of inhibition at 50 µg/mL [1] | zone of inhibition at 100 µg/mL [2] | zone of inhibition at 50 µg/mL [3] | zone of inhibition at 100 µg/mL [4] | zone of inhibition at 50 µg/mL [5] | zone of inhibition at 100 µg/mL [6] | zone of inhibition at 50 µg/mL [7] | zone of inhibition at 100 µg/mL [8] | zone of inhibition at 50 µg/mL [9] | zone of inhibition at 100 µg/mL [10] | zone of inhibition at 50 µg/mL [11] | zone of inhibition at 100 µg/mL [12] | Activity [27] | other results
Nn1c(CS(=O)(=O)/C=C/S(=O)(=O)c2ccc(Cl)cc2)nnc1CS(=O)(=O)Nc1ccc(Cl)cc1 | 32 mm | 35 mm | 36 mm | 38 mm | 31 mm | 33 mm | 39 mm | 40 mm | 32 mm | 34 mm | 35 mm | 38 mm | inactive | MIC [13]: 12.5 µg/mL (≈ 22.1 µM); MIC [14]: 12.5 µg/mL (≈ 22.1 µM); MIC [15]: 12.5 µg/mL (≈ 22.1 µM); MIC [16]: 25 µg/mL (≈ 44.1 µM); MIC [17]: 12.5 µg/mL (≈ 22.1 µM); MIC [18]: 25 µg/mL (≈ 44.1 µM); MBC [19]: 50 µg/mL (≈ 88.3 µM); MBC [20]: 25 µg/mL (≈ 44.1 µM); MBC [21]: 50 µg/mL (≈ 88.3 µM); MBC [22]: 100 µg/mL (≈ 177 µM); MFC [23]: 100 µg/mL (≈ 177 µM); MFC [24]: 50 µg/mL (≈ 88.3 µM); Ratio [25]: 2; Ratio [26]: 2
O=S(=O)(/C=C/S(=O)(=O)c1ccc(Cl)cc1)Cc1nnc(CS(=O)(=O)Nc2ccc(Cl)cc2)o1 | 14 mm | 17 mm | 15 mm | 17 mm | 16 mm | 19 mm | 15 mm | 17 mm | 19 mm | 22 mm | 21 mm | 25 mm |  | Activity [28]: Dose-dependent effect; IC50 ([28]; A549, 72 h): 31.7 µM; Activity [29]: Active; viability at 12.5 µM [30]: > 75%
O=S(=O)(Cc1nnc(CS(=O)(=O)c2c[nH]nc2S(=O)(=O)c2ccc(Cl)cc2)s1)Nc1ccc(Cl)cc1 | 27 mm | 29 mm | 28 mm | 31 mm | 24 mm | 26 mm | 30 mm | 33 mm | 30 mm | 32 mm | 31 mm | 34 mm | inactive | 
Cc1ccc(NS(=O)(=O)Cc2nnc(CS(=O)(=O)c3c[nH]nc3S(=O)(=O)c3ccc(C)cc3)o2)cc1 |  |  |  |  |  |  |  |  |  |  |  |  | inactive | diameter of the inhibition zone (DIZ) [1]: inactive; diameter of the inhibition zone (DIZ) [2]: inactive; diameter of the inhibition zone (DIZ) [3]: inactive; diameter of the inhibition zone (DIZ) [4]: inactive; diameter of the inhibition zone (DIZ) [5]: inactive; diameter of the inhibition zone (DIZ) [6]: inactive; diameter of the inhibition zone (DIZ) [7]: inactive; diameter of the inhibition zone (DIZ) [8]: inactive; diameter of the inhibition zone (DIZ) [9]: inactive; diameter of the inhibition zone (DIZ) [10]: inactive; diameter of the inhibition zone (DIZ) [11]: inactive; diameter of the inhibition zone (DIZ) [12]: inactive

— ChEMBL document CHEMBL2040768, “Synthesis, antimicrobial and cytotoxic activities of sulfone linked bis heterocycles” (Eur J Med Chem, 2012)
